Test results reported in ChEMBL document CHEMBL5653631, “A Potent and Selective ULK1 Inhibitor Suppresses Autophagy and Sensitizes Cancer Cells to Nutrient Stress” (iScience, 2018).
Values belong to the compound of their own block, whether it stands above or below them.

Key:
[1] = molecular target: Serine/threonine-protein kinase mTOR (Homo sapiens) (UniProt P42345); assay: Inhibition of human recombinant FRAP at 500 nM related to control ULK1
[2] = molecular target: Activin receptor type-1-like (Homo sapiens) (UniProt P37023); assay: Inhibition of human recombinant ALK1 at 500 nM in presence of ATP by radiometric assay relative to control
Chain of Activin receptor type-1-like (Homo sapiens) (P37023 whole entry): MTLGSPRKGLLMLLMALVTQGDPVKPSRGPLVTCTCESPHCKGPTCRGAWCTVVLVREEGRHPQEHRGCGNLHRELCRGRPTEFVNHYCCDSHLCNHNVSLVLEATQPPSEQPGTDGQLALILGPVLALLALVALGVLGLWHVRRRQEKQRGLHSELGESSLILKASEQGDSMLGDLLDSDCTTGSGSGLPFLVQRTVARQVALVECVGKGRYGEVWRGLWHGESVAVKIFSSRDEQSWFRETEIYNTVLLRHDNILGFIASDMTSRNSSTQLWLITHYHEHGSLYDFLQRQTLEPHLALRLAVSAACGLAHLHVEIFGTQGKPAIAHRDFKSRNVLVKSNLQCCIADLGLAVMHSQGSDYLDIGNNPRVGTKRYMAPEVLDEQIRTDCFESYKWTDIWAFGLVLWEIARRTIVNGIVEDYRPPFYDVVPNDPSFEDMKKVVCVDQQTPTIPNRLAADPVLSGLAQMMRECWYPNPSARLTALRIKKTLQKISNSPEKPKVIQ
Method in brief: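 Panel of 327 recombinant human kinases, each assayed in vitro by radiometric activity assay in duplicate at a single inhibitor concentration per compound, chosen with reference to its ULK1 inhibition. Activity remaining was expressed as percent of vehicle control, and percent inhibition was calculated as 100 minus percent activity remaining.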

[3] = molecular target: T1, Tribbles homolog 2 (Homo sapiens) (UniProt Q92519); assay: Inhibition of human recombinant Trb2 at 500 nM in presence of ATP by radiometric assay relative to control
T1 sequence (whole entry): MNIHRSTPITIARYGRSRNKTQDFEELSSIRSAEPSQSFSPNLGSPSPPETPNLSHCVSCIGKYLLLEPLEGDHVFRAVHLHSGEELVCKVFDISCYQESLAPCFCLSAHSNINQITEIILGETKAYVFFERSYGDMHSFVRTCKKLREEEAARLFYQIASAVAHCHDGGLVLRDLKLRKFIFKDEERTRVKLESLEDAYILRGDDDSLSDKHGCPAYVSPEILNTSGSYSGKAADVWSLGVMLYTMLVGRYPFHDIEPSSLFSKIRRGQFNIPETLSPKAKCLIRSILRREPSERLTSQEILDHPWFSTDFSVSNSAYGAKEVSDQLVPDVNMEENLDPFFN

[4] = molecular target: Tyrosine-protein kinase ABL2 (Homo sapiens) (UniProt P42684); assay: Inhibition of human recombinant ABL2 at 15 nM in presence of ATP by radiometric assay relative to control
Chain of Tyrosine-protein kinase ABL2 (Homo sapiens) (P42684 whole entry): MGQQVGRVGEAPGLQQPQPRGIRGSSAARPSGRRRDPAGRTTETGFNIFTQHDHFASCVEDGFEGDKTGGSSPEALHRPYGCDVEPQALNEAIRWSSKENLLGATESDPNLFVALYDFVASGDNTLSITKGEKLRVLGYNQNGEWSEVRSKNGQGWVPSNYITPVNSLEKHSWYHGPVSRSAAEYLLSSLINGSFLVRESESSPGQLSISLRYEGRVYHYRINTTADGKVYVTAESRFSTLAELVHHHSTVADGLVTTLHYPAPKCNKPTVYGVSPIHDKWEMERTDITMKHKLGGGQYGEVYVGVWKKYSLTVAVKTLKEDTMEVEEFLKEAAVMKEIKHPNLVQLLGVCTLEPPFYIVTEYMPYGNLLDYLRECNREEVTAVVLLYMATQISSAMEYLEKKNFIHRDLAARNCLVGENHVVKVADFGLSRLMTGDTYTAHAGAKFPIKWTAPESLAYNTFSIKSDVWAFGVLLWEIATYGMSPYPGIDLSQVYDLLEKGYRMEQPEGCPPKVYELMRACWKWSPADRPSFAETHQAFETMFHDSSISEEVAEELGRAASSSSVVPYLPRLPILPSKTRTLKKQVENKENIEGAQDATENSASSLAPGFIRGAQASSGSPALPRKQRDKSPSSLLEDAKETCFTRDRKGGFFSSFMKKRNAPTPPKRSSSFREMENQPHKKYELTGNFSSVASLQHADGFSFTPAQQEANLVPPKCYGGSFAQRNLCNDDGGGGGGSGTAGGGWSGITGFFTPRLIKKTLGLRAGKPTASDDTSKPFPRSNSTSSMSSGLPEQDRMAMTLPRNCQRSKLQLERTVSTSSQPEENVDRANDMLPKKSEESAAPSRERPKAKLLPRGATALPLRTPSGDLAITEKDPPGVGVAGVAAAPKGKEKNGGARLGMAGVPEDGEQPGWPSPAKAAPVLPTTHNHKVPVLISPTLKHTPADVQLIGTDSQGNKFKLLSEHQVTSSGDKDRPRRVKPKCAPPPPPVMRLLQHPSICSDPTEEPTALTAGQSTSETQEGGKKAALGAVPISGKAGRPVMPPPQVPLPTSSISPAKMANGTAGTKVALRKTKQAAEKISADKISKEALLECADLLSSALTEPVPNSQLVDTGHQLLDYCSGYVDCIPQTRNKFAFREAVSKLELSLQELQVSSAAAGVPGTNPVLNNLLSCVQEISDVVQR
Method in brief: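 Panel of 327 recombinant human kinases in radiometric activity assays, each screened in duplicate at a single inhibitor concentration; percent activity remaining relative to vehicle control, percent inhibition taken as 100 minus activity remaining.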

[5] = molecular target: Calcium/calmodulin-dependent protein kinase type II subunit beta (Homo sapiens) (UniProt Q13554); assay: Inhibition of human recombinant CaMK2b at 15 nM related to control ULK1
Chain of Calcium/calmodulin-dependent protein kinase type II subunit beta (Homo sapiens) (Q13554 whole entry): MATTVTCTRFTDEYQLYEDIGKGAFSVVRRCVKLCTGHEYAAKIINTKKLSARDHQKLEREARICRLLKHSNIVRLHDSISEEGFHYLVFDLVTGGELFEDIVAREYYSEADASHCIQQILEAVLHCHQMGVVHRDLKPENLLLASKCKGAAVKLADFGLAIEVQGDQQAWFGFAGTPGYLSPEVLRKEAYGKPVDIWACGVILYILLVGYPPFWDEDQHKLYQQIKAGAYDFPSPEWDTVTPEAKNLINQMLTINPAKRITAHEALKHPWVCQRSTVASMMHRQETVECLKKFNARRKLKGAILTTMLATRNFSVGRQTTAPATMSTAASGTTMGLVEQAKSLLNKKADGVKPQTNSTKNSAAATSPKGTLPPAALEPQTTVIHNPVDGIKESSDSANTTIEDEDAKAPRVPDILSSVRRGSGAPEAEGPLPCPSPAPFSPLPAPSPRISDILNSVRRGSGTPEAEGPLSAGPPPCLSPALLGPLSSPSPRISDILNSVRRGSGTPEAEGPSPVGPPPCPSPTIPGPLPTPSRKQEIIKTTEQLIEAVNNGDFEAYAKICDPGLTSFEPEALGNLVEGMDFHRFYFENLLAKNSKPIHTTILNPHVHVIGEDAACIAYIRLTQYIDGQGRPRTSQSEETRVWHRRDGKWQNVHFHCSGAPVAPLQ

[6] = molecular target: T2, Mitogen-activated protein kinase 12 (Homo sapiens) (UniProt P53778); assay: Inhibition of human recombinant p38gamma at 15 nM in presence of ATP by radiometric assay relative to control
T2 sequence (whole entry): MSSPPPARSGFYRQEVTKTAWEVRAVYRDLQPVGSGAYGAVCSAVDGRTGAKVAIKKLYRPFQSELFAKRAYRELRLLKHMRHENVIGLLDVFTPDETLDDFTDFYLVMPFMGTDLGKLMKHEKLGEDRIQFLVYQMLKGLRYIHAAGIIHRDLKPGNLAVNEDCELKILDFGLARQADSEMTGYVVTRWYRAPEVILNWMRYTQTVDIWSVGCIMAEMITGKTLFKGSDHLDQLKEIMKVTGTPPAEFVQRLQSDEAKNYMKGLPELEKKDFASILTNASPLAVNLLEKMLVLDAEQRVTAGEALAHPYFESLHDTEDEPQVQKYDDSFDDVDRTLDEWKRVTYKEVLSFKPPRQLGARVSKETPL

[7] = molecular target: Serine-protein kinase ATM (Homo sapiens) (UniProt Q13315); assay: Inhibition of human recombinant ATM at 40 nM related to control ULK1
Method in brief: (§1)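 Radiometric activity assays in a panel of 327 human recombinant kinases, each run in duplicate at one inhibitor concentration. Activity remaining is expressed as percent of vehicle control, and percent inhibition is calculated as 100% minus percent activity remaining.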

[8] = molecular target: PAS domain-containing serine/threonine-protein kinase (Homo sapiens) (UniProt Q96RG2); assay: Inhibition of human recombinant PASK at 40 nM related to control ULK1
Chain of PAS domain-containing serine/threonine-protein kinase (Homo sapiens) (Q96RG2 whole entry, the tested form may be a part): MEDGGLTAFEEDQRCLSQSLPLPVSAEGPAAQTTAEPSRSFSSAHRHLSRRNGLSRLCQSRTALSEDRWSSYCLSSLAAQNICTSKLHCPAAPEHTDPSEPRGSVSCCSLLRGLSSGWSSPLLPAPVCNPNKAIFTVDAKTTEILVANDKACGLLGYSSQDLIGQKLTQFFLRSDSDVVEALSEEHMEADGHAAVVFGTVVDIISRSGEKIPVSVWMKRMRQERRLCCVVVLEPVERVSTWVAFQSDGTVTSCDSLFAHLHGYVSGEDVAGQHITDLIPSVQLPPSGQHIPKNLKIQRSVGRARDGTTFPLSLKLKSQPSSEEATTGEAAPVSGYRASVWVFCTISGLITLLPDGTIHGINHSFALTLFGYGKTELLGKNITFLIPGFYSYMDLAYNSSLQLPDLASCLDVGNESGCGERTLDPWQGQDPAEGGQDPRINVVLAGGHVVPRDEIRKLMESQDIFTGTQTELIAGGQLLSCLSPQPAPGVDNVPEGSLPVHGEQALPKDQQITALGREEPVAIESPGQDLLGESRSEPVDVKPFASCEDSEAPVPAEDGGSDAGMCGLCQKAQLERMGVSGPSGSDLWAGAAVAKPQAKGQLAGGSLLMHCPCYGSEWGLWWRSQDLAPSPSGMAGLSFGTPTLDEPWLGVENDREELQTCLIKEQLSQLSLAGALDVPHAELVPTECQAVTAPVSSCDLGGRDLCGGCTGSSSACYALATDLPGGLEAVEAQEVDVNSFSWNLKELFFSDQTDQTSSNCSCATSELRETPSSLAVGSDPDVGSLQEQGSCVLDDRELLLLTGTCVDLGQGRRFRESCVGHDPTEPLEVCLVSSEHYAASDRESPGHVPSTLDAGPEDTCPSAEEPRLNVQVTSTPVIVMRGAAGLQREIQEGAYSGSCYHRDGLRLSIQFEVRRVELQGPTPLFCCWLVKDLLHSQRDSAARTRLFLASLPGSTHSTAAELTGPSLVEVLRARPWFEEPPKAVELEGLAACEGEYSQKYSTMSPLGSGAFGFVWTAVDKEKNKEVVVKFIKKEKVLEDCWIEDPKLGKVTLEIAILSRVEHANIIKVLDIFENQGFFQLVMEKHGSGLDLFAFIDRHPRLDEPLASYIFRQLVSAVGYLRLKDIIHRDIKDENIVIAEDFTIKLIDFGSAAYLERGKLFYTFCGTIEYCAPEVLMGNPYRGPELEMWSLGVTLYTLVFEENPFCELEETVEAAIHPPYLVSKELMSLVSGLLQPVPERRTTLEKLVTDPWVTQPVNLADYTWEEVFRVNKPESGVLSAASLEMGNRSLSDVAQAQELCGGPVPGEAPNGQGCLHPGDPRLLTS

[9] = molecular target: Serine/threonine-protein kinase 32C (Homo sapiens) (UniProt Q86UX6); assay: Inhibition of human recombinant YANK3 at 40 nM related to control ULK1
Chain of Serine/threonine-protein kinase 32C (Homo sapiens) (Q86UX6 whole entry): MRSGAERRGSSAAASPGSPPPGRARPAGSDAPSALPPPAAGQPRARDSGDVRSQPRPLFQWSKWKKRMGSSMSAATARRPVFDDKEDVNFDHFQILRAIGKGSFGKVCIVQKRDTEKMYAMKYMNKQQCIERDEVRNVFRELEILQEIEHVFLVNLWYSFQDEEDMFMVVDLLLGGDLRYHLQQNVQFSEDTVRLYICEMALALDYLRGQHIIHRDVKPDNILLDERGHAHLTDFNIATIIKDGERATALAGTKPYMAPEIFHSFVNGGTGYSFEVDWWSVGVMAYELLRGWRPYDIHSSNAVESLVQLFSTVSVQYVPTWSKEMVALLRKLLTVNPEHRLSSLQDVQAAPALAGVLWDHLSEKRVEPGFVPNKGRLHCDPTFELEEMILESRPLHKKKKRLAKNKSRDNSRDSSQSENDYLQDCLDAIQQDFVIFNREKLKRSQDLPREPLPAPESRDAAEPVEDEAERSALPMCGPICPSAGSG

[10] = molecular target: T3, MAP kinase-activated protein kinase 5 (Homo sapiens) (UniProt Q8IW41); assay: Inhibition of human recombinant MAPKAPK5 at 40 nM in presence of ATP by radiometric assay relative to control
T3 sequence (whole entry): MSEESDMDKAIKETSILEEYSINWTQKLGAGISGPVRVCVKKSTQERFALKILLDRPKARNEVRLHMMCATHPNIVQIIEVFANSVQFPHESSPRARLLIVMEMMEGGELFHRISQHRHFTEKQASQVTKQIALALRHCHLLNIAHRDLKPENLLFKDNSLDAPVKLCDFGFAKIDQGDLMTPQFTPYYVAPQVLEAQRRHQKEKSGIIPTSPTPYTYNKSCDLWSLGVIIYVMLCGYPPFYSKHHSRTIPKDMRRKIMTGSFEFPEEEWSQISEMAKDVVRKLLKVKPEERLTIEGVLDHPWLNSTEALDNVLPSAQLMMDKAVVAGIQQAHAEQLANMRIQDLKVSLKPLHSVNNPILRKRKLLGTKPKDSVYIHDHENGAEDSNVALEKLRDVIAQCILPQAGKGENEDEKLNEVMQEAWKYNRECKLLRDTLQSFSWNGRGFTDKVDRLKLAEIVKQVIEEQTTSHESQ

[11] = molecular target: Serine/threonine-protein kinase PAK 2 (Homo sapiens) (UniProt Q13177); assay: Inhibition of human recombinant PAK2 at 40 nM in presence of ATP by radiometric assay relative to control
Chain of Serine/threonine-protein kinase PAK 2 (Homo sapiens) (Q13177 whole entry): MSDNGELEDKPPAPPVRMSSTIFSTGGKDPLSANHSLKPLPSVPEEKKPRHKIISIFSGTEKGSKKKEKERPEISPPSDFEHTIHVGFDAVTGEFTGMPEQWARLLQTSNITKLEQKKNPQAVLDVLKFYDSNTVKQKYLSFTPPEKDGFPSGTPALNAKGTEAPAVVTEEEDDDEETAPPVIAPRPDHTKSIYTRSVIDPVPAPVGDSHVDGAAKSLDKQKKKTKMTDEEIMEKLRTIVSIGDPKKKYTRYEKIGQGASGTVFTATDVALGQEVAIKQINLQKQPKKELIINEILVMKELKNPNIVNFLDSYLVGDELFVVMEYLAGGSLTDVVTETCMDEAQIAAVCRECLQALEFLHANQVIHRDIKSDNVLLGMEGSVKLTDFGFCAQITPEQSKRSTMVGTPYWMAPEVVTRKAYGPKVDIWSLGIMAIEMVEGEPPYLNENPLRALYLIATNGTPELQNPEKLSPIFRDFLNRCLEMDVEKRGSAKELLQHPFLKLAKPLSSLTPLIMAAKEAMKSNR

[12] = molecular target: Calcium/calmodulin-dependent protein kinase type 1D (Homo sapiens) (UniProt Q8IU85); assay: Inhibition of human recombinant CaMK1d at 40 nM in presence of ATP by radiometric assay relative to control
Chain of Calcium/calmodulin-dependent protein kinase type 1D (Homo sapiens) (Q8IU85 whole entry, looked up): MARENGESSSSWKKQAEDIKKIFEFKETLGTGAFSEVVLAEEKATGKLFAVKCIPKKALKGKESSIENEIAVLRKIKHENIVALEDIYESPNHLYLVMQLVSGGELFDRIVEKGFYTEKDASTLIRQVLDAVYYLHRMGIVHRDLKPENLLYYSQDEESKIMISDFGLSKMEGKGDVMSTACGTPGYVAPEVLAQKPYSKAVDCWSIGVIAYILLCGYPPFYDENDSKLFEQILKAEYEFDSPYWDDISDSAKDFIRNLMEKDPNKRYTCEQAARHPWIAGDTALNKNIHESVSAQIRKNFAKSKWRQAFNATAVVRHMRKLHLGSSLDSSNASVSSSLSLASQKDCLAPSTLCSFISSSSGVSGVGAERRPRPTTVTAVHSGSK

[13] = molecular target: Cyclin-dependent kinase 2 (Homo sapiens) (UniProt P24941); assay: Inhibition of human recombinant CDK2 at 40 nM in presence of ATP by radiometric assay relative to control
[14] = molecular target: T4, Activin receptor type-1 (Homo sapiens) (UniProt Q04771); assay: Inhibition of human recombinant ALK2 at 40 nM related to control ULK1; method in brief: as §1
T4 sequence (whole entry): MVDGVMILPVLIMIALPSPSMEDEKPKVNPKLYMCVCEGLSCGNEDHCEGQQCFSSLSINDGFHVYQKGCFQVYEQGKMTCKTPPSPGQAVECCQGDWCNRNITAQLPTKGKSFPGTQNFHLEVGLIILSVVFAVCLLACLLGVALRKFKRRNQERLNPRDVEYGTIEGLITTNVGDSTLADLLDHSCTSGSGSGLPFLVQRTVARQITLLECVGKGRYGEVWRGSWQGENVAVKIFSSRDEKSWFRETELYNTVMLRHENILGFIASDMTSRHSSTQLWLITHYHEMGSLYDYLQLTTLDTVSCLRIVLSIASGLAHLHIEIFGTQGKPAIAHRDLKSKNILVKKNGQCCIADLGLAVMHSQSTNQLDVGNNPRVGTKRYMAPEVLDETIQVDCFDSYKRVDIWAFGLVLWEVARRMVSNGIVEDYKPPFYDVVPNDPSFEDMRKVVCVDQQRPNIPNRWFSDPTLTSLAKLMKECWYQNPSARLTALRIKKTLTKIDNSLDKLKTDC

- fold change (FC) [1]: 0
- inhibition [2]: 0%
- inhibition [3]: 0%
SMILES: CNC(=O)c1ccccc1Oc1nc(Nc2cc(OC)c(OC)c(OC)c2)ncc1Br

- inhibition [4]: 42%
- fold change (FC) [5]: 0.11
- inhibition [6]: 5%
SMILES: CC(C)[C@H](NC(=O)c1cc(-c2cnn3cc(-c4ccc(OCCN5CCCCC5)cc4)cnc23)cs1)C(F)(F)F

- fold change (FC) [7]: 0.07
- fold change (FC) [8]: 0.16
- fold change (FC) [9]: 0.07
- inhibition [10]: 0%
- inhibition [11]: 0%
- inhibition [12]: 0%
- inhibition [13]: 29%
- fold change (FC) [14]: 0.77
SMILES: O=C(N[C@@H](C1CC1)C(F)(F)F)c1cc(-c2cnn3cc(-c4ccc(F)cc4)cnc23)cs1
